According to ChEMBL document CHEMBL1151726, “Interactions of antiviral indolo[2,3-b]quinoxaline derivatives with DNA” (2008):
Values joined by “and” are separate entries in the source; they are usually repeats but may differ in a detail not shown here. Identical values can stand only once. Active and inactive are the calls of the source. No cut-off for these calls is given here.

How the values were obtained:
[1] = system: Human betaherpesvirus 5; experiment: Antiviral activity against human cytomegalovirus; assay type: functional
[2] = system: DNA; experiment: Binding affinity to calf thymus DNA assessed as drug-DNA intercalation at 5 to 10 uM by linear dichroism analysis; assay type: nucleic-acid assay; details: Bos taurus
Procedure, shortened: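 Flow linear dichroism with calf thymus DNA at 160 µM bases, ligand 10 µM (monomeric) or 5 µM (dimeric), 10 mM phosphate pH 7.5, Na+ 100 mM, room temperature. Spectra taken over 200–650 nm and baseline-corrected by subtracting the non-oriented sample spectrum.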

[3] = system: Nucleic Acid; experiment: Binding affinity to poly(dA-dT)2 DNA assessed as drug-DNA intercalation at 5 to 10 uM by emission spectra analysis; assay type: nucleic-acid assay
Procedure, shortened: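 Emission spectra recorded with and without poly(dA-dT)2 at 100 µM bases. Ligand at 10 µM (monomeric) or 5 µM (dimeric), room temperature, 10 mM phosphate pH 7.5, total Na+ 100 mM.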

[4] = Ratio of binding constant K for 2 base pair binding site poly(dA-dT)2 DNA to binding constant K for calf thymus DNA
[5] = system: DNA; experiment: Binding affinity to calf thymus DNA assessed as drug-DNA intercalation at 5 to 10 uM by absorption spectra analysis; assay type: nucleic-acid assay; details: Bos taurus
Procedure, shortened: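 Ligands at 10 µM (monomeric) or 5 µM (dimeric) mixed 1:1 by volume with ct-DNA, 160 µM bases, in 10 mM phosphate pH 7.5, total Na+ 100 mM. Absorption spectra recorded at room temperature, several scans averaged.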

[6] = Ratio of binding constant K for 4 base pair binding site poly(dA-dT)2 DNA to binding constant K for calf thymus DNA
[7] = Ratio of binding constant K for poly(dA-dT)2 DNA to binding constant K for calf thymus DNA
[8] = Ratio of binding constant K for 3 base pair binding site poly(dA-dT)2 DNA to binding constant K for calf thymus DNA

## Nc1nc2c(ncn2COC(CO)CO)c(=O)[nH]1 [GANCICLOVIR]
[1]
  inhibition (INH): 30%

## Cc1cc2nc3c4ccccc4n(CCN(C)C)c3nc2cc1C [listing 1 of 2 here]
[2]
  Activity: inactive
[3]
  Activity: Active
[4]
  Ratio: 1.8 and 2.4
[5]
  Activity: Active

## Cc1cc2nc3c4ccccc4n(CCN(C)C)c3nc2cc1C [listing 2 of 2 here]
[1]
  inhibition (INH): 20%

## Cc1cc2nc3c4ccccc4n(CCN(C)C)c3nc2cc1C.I
[1]
  inhibition (INH): 100%

## C[N+](C)(CCCCCC[N+](C)(C)CCn1c2ccccc2c2nc3ccccc3nc21)CCn1c2ccccc2c2nc3ccccc3nc21.[Br-].[Br-]
[3]
  Activity: Active
[6]
  Ratio: 3
[1]
  inhibition (INH): 100%
[5]
  Activity: Active

## Cc1cc2nc3c4cc(N)ccc4n(CCN(C)C)c3nc2cc1C.Cl
[3]
  Activity: Active
[7]
  Ratio: 1.7
[1]
  inhibition (INH): 100%
[5]
  Activity: Active

## C[N+](C)(CCC[N+](C)(C)CCn1c2ccccc2c2nc3ccccc3nc21)CCn1c2ccccc2c2nc3ccccc3nc21.[Br-].[Br-]
[3]
  Activity: Active
[8]
  Ratio: 1.9
[1]
  inhibition (INH): 100%
[5]
  Activity: Active

## Cc1cc2nc3c4ccccc4n(CCN(C)C)c3nc2cc1C.Cl
[1]
  inhibition (INH): 100%
